These results are taken from PubChem BioAssay AID1899 (The Scripps Research Institute Molecular Screening Center, 2009).

Among all 300,000 compounds or so, about 1,000 (0.33%) were called active.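 The calls were made as follows: active = inhibition above the mean of all tested compounds plus 3 SD, set per screening campaign (cut at about 45% in these data); inactive = the rest.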 The full list was thinned out, with actives kept by preference.

The subject of this experiment is HCV core protein (residues 1-106) dimerization. The experiment in a line: inhibitors of HCV core protein dimerization, primary screen, biochemical, TR-FRET, high-throughput (AID 1899). Conditions: TR-FRET GST/Flag-core106 dimerization, 1536-well; at 5 µM; hits give high values. The method in brief: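 assay system = GST-tagged and Flag-tagged HCV core protein residues 1-106 | controls = unlabelled core106 and no-GST-core106 wells | incubation = compound-protein-antibody incubation 4 h at 22.5 °C | probe or stimulus = Eu donor and XL665 acceptor anti-tag antibodies | read-out = % inhibition based on acceptor/donor emission ratio | signal = TR-FRET 671 and 617 nm emission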
For orientation: Time-resolved FRET reads energy transfer from a long-lived donor to a nearby acceptor.
A word on the inhibition: it is the drop in the measured response relative to a control, in per cent. For the molecule `Cc1cc(NC(=O)CCC(=O)N(CC(=O)NC2CCCC2)c2ccc(F)cc2)no1`, the inhibition is 0.03% (inactive).

As for `COc1cc(-c2cc(C(=O)OCC(=O)Nc3ccc4c(c3)OCO4)c3ccccc3n2)cc(OC)c1OC`, the inhibition was 46.1% (active).

`O=C(NNC(=S)NC(=O)c1cn(-c2ccccc2)nc1-c1ccccc1)c1ccncc1`: the inhibition is -3.87% (inactive).

Consider `CSc1ccc(-c2c(C#N)c(N)nc3c2c(C)nn3-c2ccccc2)cc1`, for which the inhibition was 49.1% (active).

For the molecule `CCCc1nc2c(c(=O)c3ccccc3n2C)c(=O)n1C1CCCCCC1`, the inhibition is 10.2% (inactive).

Regarding `COc1cccc(/C=C2\Sc3ccc(C(=O)NCC4CCCO4)cc3N(C)C2=O)c1` (centres undefined), the inhibition was 4.72% (inactive).

On to `Cc1ccc(N2NC(=O)/C(=C/C=C/c3ccco3)C2=O)cc1C`, for which the inhibition is 13.5% (inactive).

Turning to `CCOC(=O)C1=C(C)NC(C)=C(C(=O)OCC)C1C1=COCCO1`, the inhibition was -7.86% (inactive).

Turning to `COc1ccc(/C=C/C(=O)NC(=S)N2CCCC(C(N)=O)C2)cc1` (centres undefined), the inhibition is -10.7% (inactive).

For `CCCCCCCCCCCCCCCC(=O)OC/C=C(C)/C=C/C=C(C)/C=C/C1=C(C)CCCC1(C)C`, the inhibition was 2.75% (inactive).

For the molecule `CC(=O)N1CCN(C(=O)c2cc(-c3ccc(C)o3)nc3ccccc23)CC1`, the inhibition is 1.32% (inactive).

As for `CC(C)=CCc1c(O)c(CC=C(C)C)c2occ(-c3ccc(O)cc3)c(=O)c2c1O`, the inhibition is -3.16% (inactive).

Turning to `CCOC(=O)CSC1=C(C#N)C(c2sccc2C)CC(=O)N1` (centres undefined), the inhibition is 6.38% (inactive).

For `N#Cc1cccc(NC(=O)CN2CCCCCC2)c1`, the inhibition was -0.12% (inactive).

As to `O=C(N/N=C/C=C/c1ccco1)c1cccs1`, the inhibition was 11.6% (inactive).

As to `C=CCC1(C#N)C(=S)NC(C)=C(C(=O)OCC)C1c1ccccc1` (centres undefined), the inhibition is -0.47% (inactive).

For the molecule `CC1=C(/C=C/C(C)=C/C=C/C(C)=C/C=C/C=C(C)/C=C/C=C(C)/C=C/C2=C(C)CCCC2(C)C)C(C)(C)CCC1`, the inhibition was 69.5% (active).

In the case of `CCC(c1nnnn1Cc1ccccc1)N(Cc1cc2cc(OC)ccc2[nH]c1=O)CC1CCCO1` (centres undefined), the inhibition is 9.57% (inactive).

With `CC(=O)c1ccc(S(=O)(=O)NC2CC(=O)N(c3ccc4c(c3)OCCO4)C2)cc1` (centres undefined), the inhibition was 0.9% (inactive).

As to `Cc1nn(CC(=O)Nc2nc3ccccc3s2)c(C)c1[N+](=O)[O-]`, the inhibition is -2.22% (inactive).

With `COc1ccc(C(=O)c2c3ccc([N+](=O)[O-])cc3[n+]([O-])n2CCCN)cc1`, the inhibition is 1.89% (inactive).

Consider `O=C1CN(C(=O)COc2c(Cl)cccc2Cl)c2ccccc2N1`, for which the inhibition was 1.42% (inactive).

As to `COc1ccc(/C=N/N=C/c2c[nH]c(=O)c(C#N)c2Nc2ccccc2)cc1`, the inhibition is 9.36% (inactive).

`O=C(NCc1ccccn1)c1ccc2nc(-c3ccco3)c(-c3ccco3)nc2c1`: the inhibition was 77.7% (active).

Regarding `Cc1ccc(CSCC2Nc3ccc(C(=O)N4CCN(c5ccc(F)cc5)CC4)cc3NC2=O)cc1` (centres undefined), the inhibition was 67% (active).

For `CN(CCC(=O)Nc1cc(S(=O)(=O)N(C)C)ccc1Cl)CC(=O)Nc1ccc(F)cc1`, the inhibition was -16.6% (inactive).

With `COc1ccccc1N1CCN(CC(=O)NC(=O)NCc2ccco2)CC1`, the inhibition is -7.99% (inactive).

As for `O=c1cc(CN2CCN(S(=O)(=O)/C=C/c3ccccc3)CC2)c2ccc(O)cc2o1`, the inhibition is 52.2% (active).

As to `O=C(NC1CCCCC1)C1CCCN(S(=O)(=O)c2ccc(Br)s2)C1` (centres undefined), the inhibition is 3.6% (inactive).

With `Cn1c2ccccc2c(=O)c2c(=O)n(Cc3ccco3)c(COc3ccccc3)nc21`, the inhibition was 47.9% (active).

On to `CN(C)C=NC(=O)c1cccn1-c1ncc(C(F)(F)F)cc1Cl`, for which the inhibition is -0.36% (inactive).

Turning to `CCC(=O)Nc1c(C)n[nH]c1C`, the inhibition was 1.83% (inactive).

As for `O=c1nc2s/c(=C\c3ccco3)c(=O)n2nc1Cc1ccccc1`, the inhibition was 22.3% (inactive).

Consider `O=C(c1cc(C(=O)N2CCN(c3ccc(F)cc3)CC2)cc([N+](=O)[O-])c1)N1CCN(c2ccc(F)cc2)CC1`, for which the inhibition was 19% (inactive).

`CNC(=O)COC(=O)c1cc(-c2ccc(OC)cc2)nc2ccccc12`: the inhibition is 0.09% (inactive).

Take `CN(CC(=O)Nc1cccc2c1CCCC2)S(=O)(=O)c1ccc(Cl)cc1`: the inhibition was 1.71% (inactive).

Consider `Cc1ccc(C)c(OCCC(=O)Nc2cccc(S(=O)(=O)N3CCCC3)c2)c1`, for which the inhibition was -2.89% (inactive).

In the case of `COC(=O)C1=C(C)NC2=C(C(=O)c3ccccc32)C1c1ccc(-c2ccc(C(=O)O)cc2)o1` (centres undefined), the inhibition was 5.77% (inactive).

Turning to `O=C(c1ccccc1)N1CCN(C(=O)c2cc3nc(-c4ccccc4)cc(C(F)(F)F)n3n2)CC1`, the inhibition is -5.71% (inactive).

For `COc1cc(NC(=O)C2=CC(c3ccc(C)cc3)=NS(=O)(=O)N2C)cc(OC)c1OC`, the inhibition is 1.17% (inactive).

For the molecule `Cc1ccc(NS(=O)(=O)c2c(C)[nH]c(=O)[nH]c2=O)cc1C`, the inhibition is -1.79% (inactive).

Consider `O=C(Nc1ccc(S(=O)(=O)Nc2nccs2)cc1)c1cc(=O)[nH]c2ccccc12`, for which the inhibition was 2.23% (inactive).

For the molecule `Cc1nn2c(c1-c1ccccc1)N=C(c1ccco1)CC2c1ccccc1` (centres undefined), the inhibition was 54.2% (active).

As for `CC(C)C(C)(C#N)NC(=O)CSc1nc2scc(-c3ccccc3)c2c(=O)[nH]1` (centres undefined), the inhibition is 13.3% (inactive).

`CCCCC1=CC2=CC(=O)C(C)(OC(=O)CC)C(=O)C2=CN1CCCOC(C)C` (centres undefined): the inhibition is 2.27% (inactive).

Turning to `CCOC(=O)N1CCN(C(=O)CSc2nc(C)nc3c2c(=O)n(C)c(=O)n3C)CC1`, the inhibition is -1.3% (inactive).

Consider `CCN(CC(=O)NC1CCS(=O)(=O)C1)c1nc(-c2cccnc2)nc2ccccc12` (centres undefined), for which the inhibition is -0.09% (inactive).

As for `Cc1cc(C(=O)N/N=C/c2ccc(O)c([N+](=O)[O-])c2)c(C)n1-c1ccc(F)cc1`, the inhibition is 70.4% (active).

Take `O=c1cc(O)nc(SCc2ccccc2Cl)[nH]1`: the inhibition is -5.09% (inactive).
